{"data": "Measurements of several laboratories", "note": "Compare with care: the assays were run in different laboratories."}
{"Structure (SMILES)": "CCCC[C@@H]1NC(=O)[C@H](Cc2ccc(O)cc2)NC(=O)[C@@H]2CCCN2C(=O)[C@H](CC(=O)O)NC(=O)[C@H](C)NC(=O)[C@H](Cc2ccccc2)NC(=O)[C@@H]2CSCCC(=O)N3CN(CN(C3)C(=O)CCSC[C@@H](C(=O)N[C@@H](C)C(N)=O)NC1=O)C(=O)CCSC[C@H](NC(C)=O)C(=O)N[C@@H](CC(C)(C)C)C(=O)N1CCC[C@H]1C(=O)N[C@@H](CCC(=O)O)C(=O)N[C@H](CCCCNC(=O)CCc1cn(CCOCCOCCOCCOCCOCCOCCOCCOCCOCCOCCNC(=O)c3cc(C(=O)NCCOCCOCCOCCOCCOCCOCCOCCOCCOCCOCCn4cc(CCC(=O)NCCCC[C@H]5NC(=O)[C@H](CCC(=O)O)NC(=O)[C@@H]6CCCN6C(=O)[C@H](CC(C)(C)C)NC(=O)[C@@H](NC(C)=O)CSCCC(=O)N6CN7CN(C6)C(=O)CCSC[C@H](NC(=O)[C@H](Cc6ccc(O)cc6)NC(=O)[C@@H]6CCCN6C5=O)C(=O)N[C@@H](Cc5ccccc5)C(=O)N[C@@H](C)C(=O)N[C@@H](CC(=O)O)C(=O)N5CCC[C@H]5C(=O)N[C@@H](Cc5ccc(O)cc5)C(=O)N[C@@H](CCCC)C(=O)N[C@H](C(=O)N[C@@H](C)C(N)=O)CSCCC7=O)nn4)cc(C(=O)NCCOCCOCCOCCOCCOCCOCCOCCOCCOCCOCCn4cc(CCC(=O)N[C@H]5CSCCC(=O)N6CN7CN(C6)C(=O)CCSC[C@H](NC(=O)[C@@H](CC(=O)O)NC(=O)[C@H](Cc6cccc8ccccc68)NC(=O)[C@@H]6CCCN6C5=O)C(=O)N[C@@H](CCSC)C(=O)N[C@@H](CCCCNC(=N)N)C(=O)N[C@@H](CC(=O)O)C(=O)N[C@@H](Cc5c[nH]c6ccccc56)C(=O)N[C@@H](CO)C(=O)N[C@@H]([C@@H](C)O)C(=O)N5CCC[C@H]5C(=O)N5C[C@H](O)C[C@H]5C(=O)N[C@@H](Cc5c[nH]c6ccccc56)C(=O)N[C@H](C(N)=O)CSCCC7=O)nn4)c3)nn1)C(=O)N1CCC[C@H]1C(=O)N[C@@H](Cc1ccc(O)cc1)C(=O)N2", "species": "rat", "medium": "plasma", "route": "intravenous", "dose": "2 mg/kg", "measurement": "clearance", "value": "9.2 mL/min/kg"}
{"Structure (SMILES)": "C#Cc1cccc(Nc2ncnc3cc(OCCOC)c(OCCOC)cc23)c1", "species": "male Sprague-Dawley rat", "medium": "plasma", "route": "oral", "dose": "12 mg/kg", "notes": "single dose", "measurement": "CL/F", "value": "22 mL/min/kg"}
{"Structure (SMILES)": "COc1ccc2c(Cc3ccccc3F)c3n(c(=O)c2c1OC)CCc1cc2c(cc1-3)OCO2", "species": "rat", "medium": "plasma", "route": "intravenous", "dose": "5 mg/kg", "measurement": "clearance", "value": "3.67 mL/min/kg"}
{"Structure (SMILES)": "CCOC(=O)[C@@]12C[C@@H]1[C@@H](n1ccc3c(NC)nc(C#Cc4ccc(Cl)s4)nc31)[C@H](O)[C@@H]2O", "species": "male Sprague-Dawley rat", "medium": "plasma", "route": "intravenous", "dose": "0.5 mg/kg", "measurement": "clearance", "value": "302 mL/min/kg"}
{"Structure (SMILES)": "O=C(c1cc(Cc2n[nH]c(=O)c3ccccc23)ccc1F)N1CCN(C(=O)C2CC2)CC1", "species": "female Sprague-Dawley rat", "medium": "plasma", "route": "intravenous", "measurement": "clearance", "value": "2.22 mL/min"}
{"Structure (SMILES)": "Oc1c(-n2ccnn2)cnn1-c1cc(N2CCOCC2)ncn1", "species": "male rat", "medium": "blood", "route": "intravenous", "dose": "5 mg/kg", "measurement": "clearance", "value": "18.3 mL/min/kg"}
{"Structure (SMILES)": "Oc1c(Br)cc(Cl)c2cccnc12", "species": "Sprague-Dawley rat", "medium": "plasma", "route": "subcutaneous", "dose": "10 mg/kg", "measurement": "CL/F", "value": "31.7 mL/min/kg"}
{"Structure (SMILES)": "COCCOC(=O)C1=C(C)NC(C)=C(C(=O)OC(C)C)C1c1cccc([N+](=O)[O-])c1 (stereo not drawn)", "species": "male Sprague-Dawley rat", "medium": "plasma", "route": "oral", "dose": "12 mg/kg", "measurement": "CL/F", "value": "0.0943 mL/min/kg"}
{"Structure (SMILES)": "O=C(Nc1cc(F)c(F)c(F)c1)c1ccc(F)c(S(=O)(=O)NCc2cccc(B(O)O)c2)c1", "species": "male Sprague-Dawley rat", "medium": "plasma", "route": "intravenous", "dose": "2 mg/kg", "measurement": "clearance", "value": "137 mL/min/kg"}
{"Structure (SMILES)": "CNC(=O)c1c(C)oc2cc(Oc3ncnc4cc(OC)c(OC)cc34)ccc12", "species": "Sprague-Dawley rat", "medium": "plasma", "route": "oral", "dose": "1 mg/kg", "notes": "single dose", "measurement": "CL/F", "value": "3.5 mL/min/kg"}
{"Structure (SMILES)": "Cc1c(-c2ccccc2)cccc1N1C(=O)c2cc(CN[C@H](C(=O)O)C(C)O)c(OCc3cccc(C#N)c3)cc2C1=O (stereo partly drawn)", "species": "Sprague-Dawley rat", "medium": "plasma", "route": "intravenous", "dose": "5 mg/kg", "measurement": "clearance", "value": "5.66 mL/min/kg"}
{"Structure (SMILES)": "Oc1cc(O)cc(-c2cc3ccc(O)cc3o2)c1", "species": "male rat", "medium": "plasma", "route": "intravenous", "dose": "5 mg/kg", "measurement": "clearance", "value": "89.5 mL/min/kg"}
